Assay results as given in ChEMBL document CHEMBL1153949, “Design, synthesis, and structure-activity relationship of substrate competitive, selective, and in vivo active triazole and thiadiazole inhibitors of the c-Jun N-terminal kinase” (J Med Chem, 2009).
Active and inactive are the calls of the source. The rule behind the calls is not given here.

Experiments:
[1] = Displacement of biotin-labeled pep-JIP11 from JNK at 100 uM by DELFIA assay
Procedure, shortened: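 GST-JNK added at 10 nM final with Eu-anti-GST antibody (1.9 nM) and compound in DMSO. Incubated 1 hr at 0 °C, washed 5 times, enhancement solution added, and Eu fluorescence read after 10 min (ex 340, em 615 nm). Controls: unlabeled peptide and no-compound blanks.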

[2] = Inhibition of JNK at 100 uM by time-resolved FRET assay
Procedure, shortened: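 LanthaScreen TR-FRET kinase assay. JNK 35 ng/mL with ATF2 substrate 400 nM and ATP 200 μM in 50 mM HEPES pH 7.5, 10 mM MgCl2, 1 mM EGTA, 0.01% Brij-35, with compound. Reaction ran 1 hr at room temperature. Terbium-labeled antibody plus EDTA added, incubated another hour, and read as the 520/495 nm emission ratio.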

[3] = target: RAC-alpha serine/threonine-protein kinase (Homo sapiens) (UniProt P31749); assay: Inhibition of AKT1 at 100 uM
[4] = Inhibition of lethal factor
[5] = target: Mitogen-activated protein kinase 14 (Homo sapiens, UniProt Q16539); assay: Inhibition of p38alpha
Furin = Furin (Homo sapiens, UniProt P09958); assay: Inhibition of furin
[6] = Displacement of biotin-labeled pep-JIP11 from JNK by DELFIA assay
[7] = Selectivity for JNK over p38 alpha
[8] = Inhibition of TNF-alpha-stimulated JNK phosphorylation expressed in HeLa cells by time-resolved FRET assay; format: cell-based
Procedure, shortened: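 HeLa cells stably expressing GFP-c-Jun(1–79), seeded at 10000/well in phenol red-free Opti-MEM with 1% charcoal/dextran-treated FBS, incubated overnight. Compound pretreatment 60 min, then TNF-α 2 ng/ml for 30 min. Cells lysed in buffer containing 2 nM Tb-anti-phospho-c-Jun (Ser73) antibody and equilibrated 1 hr at room temperature. TR-FRET read at 520/490 nm; EC50 taken from the concentration series.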

Mus musculus = assay: Enhancement of insulin insensitivity in BKS.Cg-+Lepr'db/-+Lepr'db/OlaHsd db/db mouse model assessed as reduction in blood glucose levels at 25 mg/kg, ip administered 30 mins before insulin injection; format: functional, organism-based; set-up: dose 25 mg/kg
Procedure, shortened: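 Male db/db mice, 11 weeks old, randomized by blood glucose and fasted 6 h. Compound given at 25 mg/kg i.p., then bovine insulin 0.75 mg/kg i.p. 30 min later. Blood glucose read from tail snips with a hand-held meter at set time points; food returned at 3 h. n=6; means ± S.D.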

[9] = Metabolic stability in rat liver microsomes at 4 uM; format: ADME, Microsome

RAC-alpha serine/threonine-protein kinase (Homo sapiens), sequence (P31749 whole entry): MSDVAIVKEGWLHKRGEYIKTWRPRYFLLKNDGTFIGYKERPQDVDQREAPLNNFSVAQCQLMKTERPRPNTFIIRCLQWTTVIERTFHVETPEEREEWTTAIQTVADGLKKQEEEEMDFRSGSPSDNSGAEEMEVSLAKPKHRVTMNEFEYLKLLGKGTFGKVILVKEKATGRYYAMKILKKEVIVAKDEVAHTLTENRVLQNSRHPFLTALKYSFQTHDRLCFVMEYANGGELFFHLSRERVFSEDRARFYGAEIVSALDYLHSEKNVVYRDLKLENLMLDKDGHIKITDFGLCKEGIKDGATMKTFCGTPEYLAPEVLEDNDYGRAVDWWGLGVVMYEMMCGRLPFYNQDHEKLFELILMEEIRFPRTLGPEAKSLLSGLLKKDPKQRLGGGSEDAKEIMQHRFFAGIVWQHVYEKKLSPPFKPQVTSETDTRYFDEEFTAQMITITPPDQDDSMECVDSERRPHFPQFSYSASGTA
Mitogen-activated protein kinase 14, sequence (Q16539 whole entry): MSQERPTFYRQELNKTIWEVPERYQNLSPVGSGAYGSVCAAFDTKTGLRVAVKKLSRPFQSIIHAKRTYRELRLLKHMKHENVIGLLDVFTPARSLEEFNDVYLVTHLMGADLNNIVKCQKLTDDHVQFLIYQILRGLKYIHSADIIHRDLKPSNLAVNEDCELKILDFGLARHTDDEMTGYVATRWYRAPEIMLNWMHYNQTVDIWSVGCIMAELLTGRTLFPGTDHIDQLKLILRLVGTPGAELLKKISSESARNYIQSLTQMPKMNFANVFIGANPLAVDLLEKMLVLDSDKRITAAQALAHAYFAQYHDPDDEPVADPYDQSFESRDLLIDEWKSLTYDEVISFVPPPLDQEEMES
Furin, sequence (P09958 whole entry): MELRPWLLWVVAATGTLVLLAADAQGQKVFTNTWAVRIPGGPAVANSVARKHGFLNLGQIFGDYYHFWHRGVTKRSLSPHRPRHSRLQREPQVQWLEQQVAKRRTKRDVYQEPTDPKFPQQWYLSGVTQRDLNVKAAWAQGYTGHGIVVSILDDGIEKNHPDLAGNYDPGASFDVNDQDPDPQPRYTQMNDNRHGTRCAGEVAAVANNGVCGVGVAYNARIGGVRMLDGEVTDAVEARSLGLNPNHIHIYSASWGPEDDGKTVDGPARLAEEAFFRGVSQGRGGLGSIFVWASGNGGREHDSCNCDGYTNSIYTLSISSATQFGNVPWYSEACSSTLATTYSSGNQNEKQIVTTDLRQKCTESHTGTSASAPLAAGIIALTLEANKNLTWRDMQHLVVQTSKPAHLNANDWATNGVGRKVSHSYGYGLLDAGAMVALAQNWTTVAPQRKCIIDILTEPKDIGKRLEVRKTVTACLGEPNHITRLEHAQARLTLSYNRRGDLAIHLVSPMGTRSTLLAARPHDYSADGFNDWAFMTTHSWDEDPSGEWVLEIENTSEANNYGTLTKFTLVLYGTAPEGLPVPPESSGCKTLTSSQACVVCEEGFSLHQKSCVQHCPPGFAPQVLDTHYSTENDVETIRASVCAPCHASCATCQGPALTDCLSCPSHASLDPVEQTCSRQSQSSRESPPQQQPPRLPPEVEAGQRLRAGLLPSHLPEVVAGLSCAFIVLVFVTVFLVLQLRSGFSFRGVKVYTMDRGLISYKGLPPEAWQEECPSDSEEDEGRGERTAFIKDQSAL

## CCSc1nnc(O)n1-c1ccccc1
[1]
  inhibition: inactive
[2]
  inhibition: 16%

## O=[N+]([O-])c1ccc(-n2c(O)nnc2Sc2ncc([N+](=O)[O-])s2)cc1
[3]
  inhibition: 20%
[4]
  IC50: > 100 µM

## Cn1cccc1-c1nnc(Sc2ncc([N+](=O)[O-])s2)n1-c1ccc(Cl)cc1Cl
[5]
  IC50: > 100 µM
[3]
  inhibition: 14%
Furin
  IC50: > 50 µM
[4]
  IC50: > 100 µM

## O=[N+]([O-])c1cnc(Sc2nnc(O)n2-c2ccc(F)c(F)c2)s1
[1]
  inhibition: 73%

## O=c1[nH]nc(Sc2ncc([N+](=O)[O-])s2)n1-c1ccc([N+](=O)[O-])cc1
[5]
  IC50: > 100 µM
Furin
  IC50: > 50 µM

## O=C(Nc1nnc(Sc2ncc([N+](=O)[O-])s2)s1)c1ccc(F)cc1
[1]
  inhibition: inactive

## Oc1nnc(SCc2ccccc2)n1-c1ccc2c(c1)OCCO2
[1]
  inhibition: inactive
[2]
  inhibition: 2%

## Nc1nnc(SCc2ccc(F)cc2)s1
[6]
  IC50: > 1 µM

## O=[N+]([O-])c1ccc(Sc2nnc(O)n2-c2ccccc2)s1
[1]
  inhibition: 55%
[2]
  inhibition: 22%

## Nc1nnc(Sc2ncc([N+](=O)[O-])s2)s1
[7]
  Ratio IC50: 142
[6]
  Activity: Dose-dependent effect
[5]
  IC50: > 100 µM
[3]
  inhibition: 11%
Furin
  IC50: > 50 µM
[4]
  IC50: > 100 µM
[8]
  EC50: 6.23 µM
Mus musculus
  Activity: Active
[9]
  half-life at 4 µM: 27 min

## O=[N+]([O-])c1ccc(CSc2nnc(SCc3ccc([N+](=O)[O-])cc3)s2)cc1
[1]
  inhibition: inactive

## COc1ccc(CSc2nnc(SCc3ccc(OC)cc3)s2)cc1
[1]
  inhibition: inactive

## c1ccc(CSc2nnc(SCc3ccccc3)s2)cc1
[1]
  inhibition: inactive

## Fc1ccc(CSc2nnc(SCc3ccc(F)cc3)s2)cc1
[1]
  inhibition: inactive

## O=[N+]([O-])c1cnc(Sc2nnc(Sc3ncc([N+](=O)[O-])s3)s2)s1
[5]
  IC50: > 100 µM
[3]
  inhibition: 27%
Furin
  IC50: > 50 µM
[4]
  IC50: > 100 µM

## O=[N+]([O-])c1cnc(Sc2nnc(O)n2-c2ccc3c(c2)OCCO3)s1
[6]
  IC50: 0.108 µM

## O=[N+]([O-])c1cccc(CSc2nnc(SCc3cccc([N+](=O)[O-])c3)s2)c1
[1]
  inhibition: inactive

## CCCCSc1nnc(O)n1-c1ccccc1
[1]
  inhibition: inactive
[2]
  inhibition: 25%
